One may read the IC50 as the concentration needed to halve the response being measured.

For test [1], the system named is L02. Put plainly: Antiproliferative activity against human L02 cells after 72 hrs by CCK-8 assay. Type of test: cell-based. The note with it: L02, 72 h. The method, boiled down: (§1)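 Cells seeded at 5 × 10³/well; A549, MCF7 and SH-SY5Y grown in DMEM, CNE and L-02 in RPMI-1640 (10% FBS, pen/strep, 37 °C, 5% CO₂). Compounds in DMSO, diluted in medium; 72 h exposure versus DMSO vehicle. CCK-8 absorbance read at 450 nm; viability taken as treated/control absorbance, IC₅₀ from curve fit. Triplicate wells, three independent experiments.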
Background: Tetrazolium dyes change colour on reduction, which living cells bring about.

Test [2] has as its system A549. Put plainly: Antiproliferative activity against human A549 cells after 72 hrs by CCK-8 assay. Type of test: functional, cell-based. Conditions: A549, 72 h. The method, boiled down:
as §1

The subject of test [3] is CNE. Put plainly: Antiproliferative activity against human CNE cells after 72 hrs by CCK-8 assay. Type of test: functional, cell-based. The method, boiled down:
as §1

For test [4], the system named is SH-SY5Y. Nature of the test: Antiproliferative activity against human SH-SY5Y cells after 72 hrs by CCK-8 assay. Type of test: functional, cell-based. In short, it runs like this: as §1
The test system of test [5] is MCF7. Nature of the test: Antiproliferative activity against human MCF7 cells after 72 hrs by CCK-8 assay. Type of test: functional, cell-based. The note with it: MCF7, 72 h. In short, it runs like this: as §1

For the compound `COc1cnc2nc1Nc1cccc(c1)Nc1ncc(OC)c(n1)Nc1cccc(c1)N2`, the half-maximal inhibitory concentration (IC50) in test [1], in test [2], in test [3], in test [4] and in test [5] was more than 50 µM throughout.
Turning to `Cc1cnc2nc1Nc1cc(cc(N3CCOCC3)c1)Nc1ncc(C)c(n1)Nc1cc(cc(N3CCOCC3)c1)N2`, the IC50 in test [1], in test [2], in test [3], in test [4] and in test [5] was more than 50 µM each time.
Consider `Brc1cc2cc(c1)Nc1nccc(n1)Nc1cc(Br)cc(c1)Nc1nccc(n1)N2`, for which the IC50 was 47.9 µM in test [1]; 6.55 µM in test [2]; more than 50 µM in test [3]; 2.96 µM in test [4]; 9.24 µM in test [5].
Consider `Cc1cnc2nc1Nc1cccc(c1)Nc1ncc(C)c(n1)Nc1cccc(c1)N2`, for which the IC50 in test [1] was determined as 9.89 µM; in test [2], 7.42 µM; in test [3] it was 23.7 µM; in test [4], 17.5 µM; in test [5], 18.8 µM.
In the case of `Fc1cnc2nc1Nc1cc(cc(C(F)(F)F)c1)Nc1ncc(F)c(n1)Nc1cc(cc(C(F)(F)F)c1)N2`, the IC50 in test [1], in test [2], in test [3], in test [4] and in test [5] was more than 50 µM throughout.
As for `FC(F)(F)c1cc2cc(c1)Nc1nccc(n1)Nc1cc(cc(C(F)(F)F)c1)Nc1nccc(n1)N2`, the IC50 in test [1] came out at 20.4 µM; in test [2], 2.05 µM; in test [3], 15.6 µM; in test [4], 1.43 µM; in test [5] it was 5.38 µM.
As for `FC(F)(F)c1cc2cc(c1)Nc1nc(ncc1Cl)Nc1cc(cc(C(F)(F)F)c1)Nc1nc(ncc1Cl)N2`, the IC50 in test [1], in test [2], in test [3], in test [4] and in test [5] was more than 50 µM in each case.
Consider `Fc1cnc2nc1Nc1cccc(c1)Nc1ncc(Cl)c(n1)Nc1cccc(c1)N2`, for which the IC50 in test [1], in test [2], in test [3], in test [4] and in test [5] was more than 50 µM throughout.
Take `c1cc2nc(n1)Nc1cc(cc(N3CCOCC3)c1)Nc1ccnc(n1)Nc1cc(cc(N3CCOCC3)c1)N2`: the IC50 in test [1], in test [2], in test [3], in test [4] and in test [5] was more than 50 µM each time.
For the compound `CCOC(=O)c1cc2cc(c1)Nc1nc(ncc1Cl)Nc1cc(cc(C(=O)OCC)c1)Nc1nc(ncc1Cl)N2`, the IC50 in test [1], in test [2], in test [3], in test [4] and in test [5] was more than 50 µM in each case.
With `COc1cnc2nc1Nc1cc(cc(N3CCOCC3)c1)Nc1ncc(OC)c(n1)Nc1cc(cc(N3CCOCC3)c1)N2`, the IC50 in test [1], in test [2], in test [3], in test [4] and in test [5] was more than 50 µM in each case.
For the compound `Fc1cnc2nc1Nc1cc(cc(C(F)(F)F)c1)Nc1ncc(Cl)c(n1)Nc1cc(cc(C(F)(F)F)c1)N2`, the IC50 in test [1], in test [2], in test [3], in test [4] and in test [5] was more than 50 µM each time.
Consider `c1cc2cc(c1)Nc1nccc(n1)Nc1cccc(c1)Nc1nccc(n1)N2`, for which the IC50 in test [1], in test [2], in test [3], in test [4] and in test [5] was more than 50 µM throughout.
On to `Cc1cnc2nc1Nc1cc(cc(N3CCCC3)c1)Nc1ncc(C)c(n1)Nc1cc(cc(N3CCCC3)c1)N2`, for which the IC50 in test [1] was 30.8 µM; in test [2], 4.25 µM; in test [3], more than 50 µM; in test [4], 7.21 µM; in test [5], 4.9 µM.
Regarding `COc1cnc2nc1Nc1cc(cc(C(F)(F)F)c1)Nc1ncc(OC)c(n1)Nc1cc(cc(C(F)(F)F)c1)N2`, the IC50 in test [1], in test [2], in test [3], in test [4] and in test [5] was more than 50 µM in each case.
As for `CC(C)S(=O)(=O)c1ccc2cc1Nc1ncc(Cl)c(n1)Nc1ccc(S(=O)(=O)C(C)C)c(c1)Nc1ncc(Cl)c(n1)N2`, the 50% inhibitory concentration (IC50) in test [1], in test [2], in test [3], in test [4] and in test [5] was more than 50 µM each time.
Consider `Fc1cnc2nc1Nc1cccc(c1)Nc1ncc(F)c(n1)Nc1cccc(c1)N2`, for which the IC50 in test [1], in test [2], in test [3], in test [4] and in test [5] was more than 50 µM throughout.
With `Cc1cnc2nc1Nc1cc(cc(C(F)(F)F)c1)Nc1ncc(C)c(n1)Nc1cc(cc(C(F)(F)F)c1)N2`, the IC50 in test [1], in test [2], in test [3], in test [4] and in test [5] was more than 50 µM throughout.
For the compound `Clc1cnc2nc1Nc1cccc(c1)Nc1ncc(Cl)c(n1)Nc1cccc(c1)N2`, the IC50 in test [1], in test [2], in test [3], in test [4] and in test [5] was more than 50 µM each time.
In the case of `COc1cccc2c1C(=O)c1c(O)c3c(c(O)c1C2=O)C[C@@](O)(C(=O)CO)C[C@@H]3O[C@H]1C[C@H](N)[C@H](O)[C@H](C)O1` [DOXORUBICIN], the IC50 in test [1] was found to be 0.88 µM; in test [2] it was 0.63 µM; in test [3], 0.22 µM; in test [4], 0.89 µM; in test [5] it was 0.48 µM.
The like results for `COc1cnc2nc1Nc1cc(cc(N3CCCC3)c1)Nc1ncc(OC)c(n1)Nc1cc(cc(N3CCCC3)c1)N2` were, in that order, 15.8 µM, 1.6 µM, 35.7 µM, 2.05 µM and 1.45 µM.

The values above are taken from ChEMBL document CHEMBL4152192, “Synthesis and anticancer activity evaluation of novel azacalix[2]arene[2]pyrimidines” (Eur J Med Chem, 2018).
